According to ChEMBL document CHEMBL3616459, “Antimicrobial peptides with potential for biofilm eradication: synthesis and structure activity relationship studies of battacin peptides” (J Med Chem, 2015):
Activity calls are given as the source filed them. The rule behind the calls is not given here. Non-standard residues stand in square brackets, D forms with d. Residues, ends and D or L forms follow the SMILES beside them. ξ: configuration not given here. *: point of attachment. Hexanoyl(4ξ-Me) = CCC(C)CCC(=O)*; dDab = NCC[C@@H](N)C(=O)O; Dab = NCC[C@H](N)C(=O)O

Assays:
Pseudomonas aeruginosa [1] = experiment: Antimicrobial activity against Pseudomonas aeruginosa assessed as inner membrane permeability at 0.5 to 100 uM measured after 60 min by propidium iodide uptake assay
Escherichia coli [2] = experiment: Bactericidal activity against Escherichia coli assessed as reduction in bacterial count at 2 to 4 times MIC after 24 hrs by time-kill assay relative to control; type: functional, organism-based
How it was run: (§1)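 Time-kill assay. Overnight culture diluted in LB to mid-log phase, 10^5–10^8 CFU/mL; 100 μL added to 10 mL peptide in LB at 1×, 2×, 4× and 20× MIC. Incubated with shaking at 100 rpm, at 28 °C (Ea1501, Psa) or 37 °C (E. coli, P. aeruginosa, S. aureus). Samples at 0, 0.5, 1, 3, 6, 9 and 24 h serially diluted in 0.9% saline and plated; colonies counted after 24 h. Run in duplicate. Bactericidal means ≥2-log10 CFU/mL drop versus the no-antibiotic control.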

[3] = tested on: Pseudomonas syringae pv. actinidiae; experiment: Antimicrobial activity against Pseudomonas syringae pv. actinidiae 16027 preformed biofilms at 5 to 10 uM after 24 hrs; type: functional
How it was run: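 Psa16027 biofilms formed 48 h without peptide, then washed. 100 μL of peptide (1, 5 or 50 μM) in LB, or LB alone, added and incubated a further 24 h at 28 °C. Crystal violet staining followed, with A560 estimation of biofilm mass and microscopy.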

Pseudomonas aeruginosa [4] = experiment: Antimicrobial activity against Pseudomonas aeruginosa preformed biofilms at 10 to 50 uM after 48 hrs; type: functional, organism-based
How it was run: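 Biofilms preformed 48 h without peptide, then washed. Peptide at 10, 50 or 100 μM in LB added and incubated a further 24 h at 37 °C. Live/dead BacLight staining on coverslips, then fluorescence microscopy at 1000×.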

Escherichia coli [5] = experiment: Antimicrobial activity against Escherichia coli assessed as perturbed cell membrane at 2 times MIC measured after 24 hrs by scanning electron microscopy; type: functional, organism-based
How it was run: (§2)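 Bacteria grown to OD600 0.3 in LB on glass slides for 24 h, then washed with 10 mM sodium phosphate pH 7.4. Treated 20 min with peptide in LB at twice the upper limit of its MIC, washed, and fixed in 4% glutaraldehyde 1 h. Dehydrated through graded ethanol, dried at 60 °C, platinum coated, and imaged by SEM at 10 kV.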

Pseudomonas aeruginosa [6] = experiment: Antimicrobial activity against Pseudomonas aeruginosa assessed as complete cell lysis at 2 times MIC […]; type: functional, organism-based
Pseudomonas aeruginosa [7] = experiment: Inhibition of Pseudomonas aeruginosa biofilm formation at 10 to 50 uM after 48 hrs; type: functional, organism-based
How it was run: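 P. aeruginosa or S. aureus biofilms grown 48 h on coverslips in 12-well plates, with peptide added at inoculation at 5, 10, 25, 50 or 100 μM. Coverslips rinsed, dried at 50 °C and stained with BacLight (SYTO 9/propidium iodide) for 25 min in the dark at room temperature. Examined by fluorescence microscopy at 1000×.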

Pseudomonas syringae = experiment: Bactericidal activity against Pseudomonas syringae pv. actinidiae 16027 by time-kill assay; type: functional, organism-based
How it was run: as §1

Pseudomonas aeruginosa [8] = experiment: Bactericidal activity against Pseudomonas aeruginosa at 20 times MIC after 24 hrs by time-kill assay relative to control; type: functional, organism-based
How it was run: as §1

Staphylococcus aureus = experiment: Antimicrobial activity against Staphylococcus aureus assessed as perturbed cell membrane at 2 times MIC measured after 24 hrs by scanning electron microscopy; type: functional, organism-based
How it was run: as §2

Erwinia amylovora = experiment: Bactericidal activity against Erwinia amylovora 1501 at 2 to 20 times MIC after 9 hrs by time-kill assay; type: functional, organism-based
How it was run: as §1

[9] = Hemolytic activity in mouse erythrocytes at 100 uM to 1 mM after 1 hr by spectrophotometry; type: ADME, cell-based, Erythrocyte; conditions: read-out: Activity
How it was run: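 100 μL peptide (1 μM–1 mM in Tris buffer) plus 100 μL cells, incubated 1 h at 37 °C, triplicates. After centrifugation, supernatant A540 read. Percent hemolysis calculated relative to buffer (0%) and 0.1% Triton X-100 (100%) controls.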

Question: For `CCC(C)CCC(=O)N[C@H](CCN)C(=O)N[C@@H](CCN)C(=O)N[C@@H](CCN)C(=O)N[C@@H](CC(C)C)C(=O)N[C@H](Cc1ccccc1)C(=O)N[C@@H](CCN)C(=O)N[C@@H](CCN)C(=O)N[C@@H](CC(C)C)C(N)=O` (stereo partly drawn) ({Hexanoyl(4ξ-Me)}-[dDab][Dab][Dab]L[dF][Dab][Dab]L-NH2), which Activity (Pseudomonas aeruginosa [1]) is on record?
Answer: Active

Question: What about the Activity (Escherichia coli [2]) of the same compound?
Answer: inactive

Question: What about the Activity [3] of the same compound?
Answer: Active

Question: And the Activity (Pseudomonas aeruginosa [4])?
Answer: Active

Question: And the Activity (Escherichia coli [5])?
Answer: Active

Question: What about the Activity (Pseudomonas aeruginosa [6]) of the same compound?
Answer: Active

Question: And the inhibition (Pseudomonas aeruginosa [7])?
Answer: Active

Question: What about the Activity (Pseudomonas syringae) of the same compound?
Answer: Dose-dependent effect

Question: What about the Activity (Pseudomonas aeruginosa [8]) of the same compound?
Answer: Active

Question: What about the Activity (Staphylococcus aureus) of the same compound?
Answer: Active

Question: And the Activity (Erwinia amylovora)?
Answer: Active

Question: And the hemolysis at 1 h, 100 µM [9]?
Answer: 1.79%
